# Screening data from PubChem.
# SIRT5 block: SIRT5 desuccinylase inhibitors, primary screen, biochemical, fluorescence imaging, single point, set 5; NAD-dependent protein deacylase sirtuin-5, mitochondrial (Homo sapiens), Q9NXA8; Purified SirT5, succinyl-peptide AMC, trypsin-coupled fluorescence; inhibition, % at 15 µM; actives 1.1% (n = 330,000); AID 652115, 2013; in the data active means inhibition above about 15%
# E-selectin induc: E-selectin induction in HUVECs, primary screen, imaging, HUVEC, immunofluorescence imaging, single point | activation, % at 7.58 µM | normalized: neutral wells 0, TNF-alpha wells 100 | actives 0.37% (n = 260,000) | P16581;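 active means mean E-selectin-positive cell signal at least 10% of the positive control, reached in at least 60% of replicates, without over 20% cell loss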
# Target sequence (P16581 whole entry, looked up): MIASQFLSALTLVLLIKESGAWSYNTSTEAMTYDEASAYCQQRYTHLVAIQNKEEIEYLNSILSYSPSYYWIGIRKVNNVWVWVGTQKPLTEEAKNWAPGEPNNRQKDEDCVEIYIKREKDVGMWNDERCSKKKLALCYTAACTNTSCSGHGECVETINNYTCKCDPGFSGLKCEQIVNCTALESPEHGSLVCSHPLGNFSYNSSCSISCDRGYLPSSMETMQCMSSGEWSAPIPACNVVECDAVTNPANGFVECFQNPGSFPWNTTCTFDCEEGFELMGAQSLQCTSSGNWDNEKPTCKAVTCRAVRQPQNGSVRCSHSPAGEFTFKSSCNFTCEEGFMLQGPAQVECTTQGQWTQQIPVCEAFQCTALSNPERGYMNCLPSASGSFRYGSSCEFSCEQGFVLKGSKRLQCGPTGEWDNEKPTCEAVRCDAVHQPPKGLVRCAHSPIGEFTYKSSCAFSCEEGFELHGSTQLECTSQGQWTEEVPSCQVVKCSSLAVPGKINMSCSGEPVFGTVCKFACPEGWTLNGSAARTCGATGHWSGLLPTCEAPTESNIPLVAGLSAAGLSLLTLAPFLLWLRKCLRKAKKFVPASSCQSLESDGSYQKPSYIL
#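 Test system: HUVEC | Signal: Immunofluorescence imaging | Read-out: Percent E-selectin-positive cells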
# ERAP1 HTS inh: human ERAP1 aminopeptidase inhibitors, primary screen, biochemical, single point, plate reader; recombinant ERAP1, Leu-AMC fluorescence, 60 min; inhibition, % at 10.7 µM; actives 0.15% (n = 340,000); AID 652197, 2013;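 active means mean replicate inhibition of at least 30%, or all replicates individually reaching that 30% level; inactive means mean below 30% and not every replicate reaching it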;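 further: 0% = neutral control wells and 100% = L-leucinethiol positive control wells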
# PglD inh: C. jejuni PglD acetyltransferase inhibitors, primary screen, biochemical, DTNB colorimetric, single point. UDP-N-acetylbacillosamine N-acetyltransferase PglD (Campylobacter jejuni). purified PglD enzyme, DTNB colorimetric CoA detection. inhibition, % at 12.5 µM. actives 0.098% (n = 360,000). AID 602405, 2012; in the data active means inhibition above about 16%, passing the limit was not always enough
# DENV2 CPE rescue: inhibitors of DENV2 cytopathic effect, primary screen, cell-based, plate reader, single concentration | DENV2-infected cells, cytopathic effect rescue | CPE inhibition, % at 9.99 µM | actives 1.7% (n = 350,000) | AID 651640, 2012; in the data active means CPE inhibition above about 20%, passing the limit was not always enough; tested in BHK-21 cells;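 further: 0% = median of neutral control wells and 100% = median of positive control wells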
# Active calls of the source: *; u = inconclusive; x = no result given. A selection: hits, their analogues and other compounds. The true share with any hit is near 2.5%.
SMILES,SIRT5 block,E-selectin induc,ERAP1 HTS inh,PglD inh,DENV2 CPE rescue
O=S(=O)(Cc1ccccc1)N1CCCCN2[C@H](CO)[C@H](c3ccc(-c4cccnc4)cc3)[C@@H]2C1,2,0,0,2,5
C[C@@H]1CCCCO[C@@H](CN(C)Cc2ccc3c(c2)OCO3)[C@H](C)CN([C@@H](C)CO)C(=O)c2cc(NC(=O)NC3CCCCC3)ccc2O1,-2,0,1,1,44*
CC(=O)N(C)C[C@H]1Oc2ncc(-c3ccccc3C)cc2C(=O)N([C@H](C)CO)C[C@@H]1C,1,0,0,0,2
CCCN1C[C@H](C)[C@@H](OC)CN(C)C(=O)c2ccc(NC(=O)c3cccc(F)c3)cc2OC[C@@H]1C,4,0,5,0,29*
COc1cccc(NC(=O)COc2cccc3c2CCNC3=O)c1,-2,x,2,5,28*
CCc1ccc(/C=C2/SC(=S)N(CCC(=O)NCCCN3CCOCC3)C2=O)cc1,-3,0,0,-9,2
C[C@@H]1CCCCO[C@H](CN(C)C(=O)NC2CCCCC2)[C@H](C)CN([C@@H](C)CO)C(=O)c2cc(NC(=O)c3ccccc3)ccc2O1,x,0,x,-4,43*
CC(C)[C@@H](C(=O)NC1CCN(Cc2ccccc2)CC1)N1C(=O)N2CCc3c([nH]c4ccccc34)[C@@]2(C)C1=O,x,x,12,3,39*
Cc1noc(C)c1S(=O)(=O)Nc1ccc2c(c1)CC(=O)N([C@@H](C)CO)C[C@@H](C)[C@H](CN(C)Cc1ccc(-c3ccccc3)cc1)O2,6,-1,2,x,14
O=C(CC(F)(F)F)N1C[C@@H]2[C@H](c3ccccc31)[C@@H](CO)N2C(=O)CN1CCOCC1,-3,0,-5,-3,53*
Cc1noc(C)c1NC(=O)N(C)C[C@H]1Oc2ccc(NC(=O)NC(C)C)cc2CC(=O)N([C@H](C)CO)C[C@H]1C,21*,x,-1,5,11
COc1cccc(C(O)c2nc(/C=C/c3ccccc3)cs2)c1 (stereo unspecified),x,1,-1,-6,-2
CC(=O)N(c1ccc2oc(=O)sc2c1)S(=O)(=O)c1ccc(C(=O)O)cc1,20*,x,28,1,8
Cc1ccc(S(=O)(=O)N[C@@H](Cc2ccccc2)C(=O)N2CCC(C(=O)N[C@@H](CCC(N)=O)C(=O)O)CC2)cc1,-4,66*,-2,0,0
COCCn1c(C(=O)N2CCCC2)cc2c1C[C@H]1CN(C(=O)c3ccccc3)[C@@](Cc3ccc(F)cc3)(C(=O)OC)[C@@H]21,x,0,x,x,64*
CC(=O)c1ccc2c3c(cc(C)c2c1)CCCC3,x,0,-2,2,25*
COc1ccc(-c2ccc3c(c2)O[C@@H](CN(C)Cc2ccccc2C(=O)O)[C@H](C)CN([C@H](C)CO)S3(=O)=O)cc1,-7,0,1,4,u
C[C@@H]1CN([C@H](C)CO)C(=O)Cc2cc(NC(=O)Nc3ccc(F)cc3)ccc2O[C@H]1CN(C)S(=O)(=O)c1ccc(Cl)cc1,4,u,1,-3,21*
CCc1cc2c(N3CCN(c4ccccc4)CC3)ncnc2s1,x,x,x,-3,x
O=C(CN1C(=O)/C(=C/c2ccco2)SC1=S)Nc1ccc(C(=O)O)c(O)c1,62*,x,20,-4,1
COc1ccccc1-c1ocnc1C(=O)N1CCN(C(=O)C(c2ccccc2)c2ccccc2)CC1,-4,x,-2,2,5
CCCN(Cc1ccc(N(C)C)cc1)CC1CC1,x,x,x,-2,x
Cc1cc(N2CCN(c3ccccn3)CC2)n2c(nc3ccccc32)c1C#N,x,x,x,-1,x
Cc1cc(OCc2cc(C(=O)N(C)C(C)c3ccccn3)no2)cc(C)c1Cl (stereo unspecified),7,x,2,-3,31*
COc1ccc2c3c(n(C)c2c1)[C@@H](CO)N(Cc1ccncc1)CC31CCN(C(=O)Cc2ccncc2)CC1,0,0,2,x,2
SMILES,SIRT5 block,E-selectin induc,ERAP1 HTS inh,PglD inh,DENV2 CPE rescue
N#Cc1c(SCC(=O)Nc2nc3ccccc3s2)sc2c(O)cc(=O)[nH]c12,12,1,3,3,7
COc1ccc(NC(=O)Nc2cccc3c2O[C@@H](CN(C)C(=O)Nc2ccccc2)[C@H](C)CN([C@H](C)CO)C3=O)cc1,-7,1,0,4,36*
O=C(c1cccc(F)c1)N1C[C@H]2[C@@H](c3ccccc31)[C@@H](CO)N2C(=O)C1CC1,-3,0,0,8,-11
CCCNC(=O)C[C@H]1CC[C@H]2[C@H](COc3ccc(NC(=O)c4cccc(F)c4)cc3C(=O)N2C)O1,-3,0,-2,2,12
CN1c2ccc(-c3cccc(C#N)c3)cc2[C@@H]2[C@@H](CCN2S(=O)(=O)c2cccc(F)c2)[C@@H]1CO,x,0,x,0,73*
C[C@@H]1CCCCO[C@@H](CN(C)C(=O)CCCN(C)C)[C@@H](C)CN([C@H](C)CO)C(=O)c2cc(NC(=O)Cc3ccccc3)ccc2O1,3,x,1,-46,142*
COc1ccc(NC(=O)c2cc3ccccc3cc2O)cc1,-2,x,2,5,46*
COc1ccc(NC(=O)N(C)C[C@@H]2OCc3cnnn3CCCC(=O)N([C@@H](C)CO)C[C@@H]2C)c(OC)c1,2,0,-3,0,2
CC1CN(S(=O)(=O)c2ccc(F)cc2)C(C)N1C(=O)N1CCOCC1 (stereo unspecified),-1,26*,0,4,-4
O=C(c1c(F)c(F)c(F)c(F)c1F)N(Cc1ccccc1)Cc1ccccc1,x,x,x,-3,x
CCc1ccc(S(=O)(=O)c2ccc(-n3nc(C)cc3N)cc2)cc1,112*,x,-1,x,1
O=C(C[C@H]1C[C@@H]2c3cc(NC(=O)Nc4ccccc4F)ccc3O[C@@H]2[C@@H](CO)O1)NCC1CC1,0,0,2,2,9
Cc1cccc(Oc2ccc(S(=O)(=O)N3CCCCC3)cc2NC(=O)C2=COCCO2)c1,-5,x,-3,0,8
O=C(/C=C/c1ccccc1)NCCc1ccc2c(c1)OCCO2,0,x,1,x,59*
Cc1cc(C)c(OCCCCN(C)C)c(Br)c1,15*,x,7,x,8
COCCNC(=O)C[C@H]1CC[C@H](NC(=O)NC2CCCC2)[C@H](CO)O1,3,0,0,0,-5
